Laboratory results reported in ChEMBL document CHEMBL1126270, “Synthesis of 3-[(2,3-dihydro-1,1,3-trioxo-1,2-benzisothiazol-2-yl)alkyl] 1,4-dihydropyridine-3,5-dicarboxylate derivatives as calcium channel modulators” (J Med Chem, 1992).

Assays:
[1] = species on record: Oryctolagus cuniculus; test: Blockade of calcium-evoked contractions evaluated in depolarized rabbit aortic strips; assay type: functional; conditions: Aorta
Summary of the method: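 Male New Zealand rabbit thoracic aorta, helicoidal strips, 2.5 g preload, Krebs–bicarbonate, 37 °C, 95% O2/5% CO2, pH 7.4. After 1 h equilibration, depolarized with 35 mM K+; 1.5 mM Ca2+ added 10 min later, repeated until reproducible. Compound at increasing concentrations from 20 min before and during Ca2+ addition; responses normalized to initial tension; IC50 by Finney method.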

[2] = species on record: Oryctolagus cuniculus; test: Maximum contractile force in rabbit aorta strips; assay type: functional
Summary of the method: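 Rabbit aortic strips, after equilibration in Ca2+-free Krebs, switched to buffer with 10 mM K+. Repeated 1.5 mM Ca2+ pulses until reproducible. Increasing compound concentrations each given 10 min before a further 1.5 mM Ca2+ pulse. Maximum contractile force (mg) taken as vasoconstrictor effect; data as mean ± SEM at 10^-6 M.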

[3] = species on record: Oryctolagus cuniculus; test: Relative potency evaluated (relative potency = IC50 of compound / IC50 of nifedipine) in rabbit; assay type: functional
[4] = species on record: Oryctolagus cuniculus; test: Inhibition of electrically stimulated rabbit left atria contraction.; assay type: functional
Summary of the method: (§1)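 Rabbit left atria electrically driven (1 Hz, 10 ms, twice threshold voltage), equilibrated 1–1.5 h. Compounds added cumulatively (10^-10–10^-6 M), diluted from DMSO stocks into Krebs–Henseleit, final DMSO <0.1%. Isometric force recorded; IC50 from contractile force relative to initial control values, with 95% confidence limits.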

[5] = molecular target: T1, Voltage-dependent L-type calcium channel subunit alpha-1C (Oryctolagus cuniculus, UniProt P15381); test: Selectivity index was measured as the IC50 needed to depress the heart beat divided by IC50 needed to block [Ca2+] contractions in rabbit aortic strips; assay type: functional, tissue-based, Aorta
T1 sequence (P15381 whole entry): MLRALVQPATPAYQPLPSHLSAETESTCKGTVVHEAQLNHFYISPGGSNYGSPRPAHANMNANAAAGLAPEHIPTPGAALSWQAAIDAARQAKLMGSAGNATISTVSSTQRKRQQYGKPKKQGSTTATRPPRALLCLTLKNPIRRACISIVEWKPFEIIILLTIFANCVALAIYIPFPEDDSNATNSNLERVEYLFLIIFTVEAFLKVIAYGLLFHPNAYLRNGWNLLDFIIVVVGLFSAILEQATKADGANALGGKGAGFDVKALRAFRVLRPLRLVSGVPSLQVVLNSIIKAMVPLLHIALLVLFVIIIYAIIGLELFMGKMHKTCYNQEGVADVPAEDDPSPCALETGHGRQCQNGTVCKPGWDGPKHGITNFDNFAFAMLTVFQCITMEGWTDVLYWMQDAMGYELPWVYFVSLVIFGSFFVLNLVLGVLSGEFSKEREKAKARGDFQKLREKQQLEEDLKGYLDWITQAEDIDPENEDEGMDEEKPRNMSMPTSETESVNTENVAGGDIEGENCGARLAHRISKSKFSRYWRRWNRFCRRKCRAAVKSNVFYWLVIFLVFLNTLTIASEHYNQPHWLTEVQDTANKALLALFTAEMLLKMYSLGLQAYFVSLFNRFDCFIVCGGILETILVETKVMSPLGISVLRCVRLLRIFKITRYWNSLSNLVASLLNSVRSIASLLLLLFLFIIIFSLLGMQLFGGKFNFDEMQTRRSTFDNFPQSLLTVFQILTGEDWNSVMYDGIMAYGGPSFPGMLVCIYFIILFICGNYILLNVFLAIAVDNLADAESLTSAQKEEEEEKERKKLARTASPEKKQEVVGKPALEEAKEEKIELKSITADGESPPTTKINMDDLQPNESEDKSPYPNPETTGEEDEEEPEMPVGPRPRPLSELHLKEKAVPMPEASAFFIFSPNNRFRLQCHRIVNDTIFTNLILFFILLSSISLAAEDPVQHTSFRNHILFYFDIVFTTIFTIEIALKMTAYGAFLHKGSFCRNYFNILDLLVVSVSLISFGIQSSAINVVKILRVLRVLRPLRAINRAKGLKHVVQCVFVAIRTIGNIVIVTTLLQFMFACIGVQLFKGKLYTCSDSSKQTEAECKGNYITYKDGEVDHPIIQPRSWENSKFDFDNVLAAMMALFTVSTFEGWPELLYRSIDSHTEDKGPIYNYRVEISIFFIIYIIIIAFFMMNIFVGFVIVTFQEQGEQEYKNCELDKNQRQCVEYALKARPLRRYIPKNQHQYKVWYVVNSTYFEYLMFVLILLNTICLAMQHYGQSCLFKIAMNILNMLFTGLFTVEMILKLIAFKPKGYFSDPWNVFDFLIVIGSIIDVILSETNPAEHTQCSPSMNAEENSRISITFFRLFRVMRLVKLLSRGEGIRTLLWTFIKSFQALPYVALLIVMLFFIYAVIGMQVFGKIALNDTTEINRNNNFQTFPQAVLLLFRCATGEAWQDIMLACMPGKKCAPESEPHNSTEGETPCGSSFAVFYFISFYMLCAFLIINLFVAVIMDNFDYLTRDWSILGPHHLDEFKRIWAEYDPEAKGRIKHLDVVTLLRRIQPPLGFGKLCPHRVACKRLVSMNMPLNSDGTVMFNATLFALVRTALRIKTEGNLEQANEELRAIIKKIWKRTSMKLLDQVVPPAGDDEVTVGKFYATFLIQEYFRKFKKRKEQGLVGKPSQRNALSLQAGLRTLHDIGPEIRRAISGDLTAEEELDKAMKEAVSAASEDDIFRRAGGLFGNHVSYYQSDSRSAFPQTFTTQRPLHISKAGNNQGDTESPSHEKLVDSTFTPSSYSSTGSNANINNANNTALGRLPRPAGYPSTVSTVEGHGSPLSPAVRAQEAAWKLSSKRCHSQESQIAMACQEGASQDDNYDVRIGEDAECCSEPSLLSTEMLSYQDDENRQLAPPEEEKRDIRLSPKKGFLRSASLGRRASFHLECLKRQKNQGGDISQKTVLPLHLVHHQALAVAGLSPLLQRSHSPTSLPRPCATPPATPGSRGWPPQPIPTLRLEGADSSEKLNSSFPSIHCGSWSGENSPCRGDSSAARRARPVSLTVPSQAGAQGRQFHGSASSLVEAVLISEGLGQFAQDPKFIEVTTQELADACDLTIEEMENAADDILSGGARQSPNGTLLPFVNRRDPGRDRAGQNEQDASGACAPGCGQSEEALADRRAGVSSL

[6] = species on record: Rattus norvegicus; test: Compound evaluated for reducing diastolic blood pressure in spontaneously hypertensive rats.; assay type: functional; conditions: Artery
Summary of the method: (§2)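 Anesthetized (pentobarbitone 70 mg/kg ip) Okamoto SHR, 290 ± 30 g; carotid pressure, femoral vein dosing. Cumulative increasing iv bolus doses of 1, 3, 6, 10, 20, 30 µg/kg in PEG-400 (0.1 mL/kg), each recorded 15 min; ED25 for lowering SBP and DBP and duration of hypotensive action estimated.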

[7] = species on record: Rattus norvegicus; test: Reducing systolic blood pressure in spontaneously hypertensive rats.; assay type: functional; conditions: Artery
Summary of the method: (§3)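 Conscious SHR trained 2 weeks, warmed at 31 ± 1 °C for 2 h; tail plethysmography SBP, mean of five readings; only rats above 170 mmHg used. After 24 h fasting, 20 mg/kg by gavage in 20% PEG-400/0.5% methylcellulose (10 mL/kg); SBP change read 1 h post-dose, n = 12.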

[8] = species on record: Rattus norvegicus; test: Duration of action in spontaneously hypertensive rats.; assay type: functional; summary of the method: as §2
[9] = test system: Rattus norvegicus; test: Systolic blood pressure after administration of a single oral dose (20 mg/kg) in spontaneously hypertensive rats; assay type: functional; summary of the method: as §3
[10] = species on record: Oryctolagus cuniculus; test: Recovery of the initial contraction of rabbit aortic strips, blocked at 10e-7 M concentration.; conditions: Aorta
[11] = species on record: Oryctolagus cuniculus; test: Inhibition of electrically stimulated rabbit left atria contraction; assay type: functional; summary of the method: as §1
[12] = test system: Rattus norvegicus; test: Systolic blood pressure after administration of a single oral dose (20 mg/kg) in spontaneously hypertensive rats.; assay type: functional; summary of the method: as §3
[13] = molecular target: T1, Voltage-dependent L-type calcium channel subunit alpha-1C; test: Blockade of calcium-evoked contractions in depolarized aortic strips; assay type: functional, tissue-based, Aorta
[14] = species on record: Oryctolagus cuniculus; test: Relative potency was evaluated. (relative potency = IC50 of compound / IC50 of nifedipine); assay type: functional

Row | Structure (SMILES) | IC50 [1] [µM] | IC50 [4] [µM] | IC50 [11] [µM] | IC50 [13] [µM] | Max contractile force [2] [mg] | Relative potency [3] | Selectivity index [5] | ED25 [6] [mg/kg] | ED25 [7] [mg/kg] | Duration [8] [min] | SBP change [9] [%] | Recovery [10] [%] | SBP change [12] [%] | Relative potency [14]
1 | CC1=NC(C)=C(C(=O)OCCN2C(=O)c3ccccc3S2(=O)=O)C(c2cccc(Cl)c2Cl)/C1=C(\O)OC(C)(C)C (centres undefined) | 0.0023 | 0.281 |  |  |  | 1.3 | 122 | 0.011 | 0.014 | >15 | 36 | 0 |  | 
2 | CCO/C(O)=C1\C(C)=NC(C)=C(C(=O)OCCCN2C(=O)c3ccccc3S2(=O)=O)C1c1cccc(Cl)c1Cl (centres undefined) | 0.0018 | 0.353 |  |  |  | 1.6 | 200 | 0.012 | 0.015 | 2 | 36 | 0 |  | 
3 | CC1=NC(C)=C(C(=O)OCCCN2C(=O)c3ccccc3S2(=O)=O)C(c2cccc(Cl)c2Cl)/C1=C(\O)OC(C)C (centres undefined) | 0.0021 | 0.157 |  |  |  | 1.4 | 75 |  |  |  | 11 | 0 |  | 
4 | CCO/C(O)=C1\C(C)=NC(C)=C(C(=O)OCCN2C(=O)c3ccccc3S2(=O)=O)C1c1ccccc1C(F)(F)F (centres undefined) | 0.0005 |  | 0.0744 |  |  | 5.8 | 152 |  |  |  |  | 14.5 |  | 
5 | CO/C(O)=C1\C(C)=NC(C)=C(C(=O)OCCN2C(=O)c3ccccc3S2(=O)=O)C1c1ccccc1C(F)(F)F (centres undefined) | > 1 |  |  |  | 420 |  |  |  |  |  |  |  |  | 
6 | CO/C(O)=C1\C(C)=NC(C)=C(C(=O)OCCN2C(=O)c3ccccc3S2(=O)=O)C1c1ccccc1Cl (centres undefined) | > 1 |  |  |  | 610 |  |  |  |  |  |  |  |  | 
7 | CC1=NC(C)=C(C(=O)OCCN2C(=O)c3ccccc3S2(=O)=O)C(c2cccc([N+](=O)[O-])c2)/C1=C(\O)OC(C)C (centres undefined) | 0.0003 | 0.037 |  |  |  | 9.7 | 137 |  |  |  |  | 0 | 20 | 
8 | CO/C(O)=C1\C(C)=NC(C)=C(C(=O)OCCCN2C(=O)c3ccccc3S2(=O)=O)C1c1cccc(Cl)c1Cl (centres undefined) | 0.0008 |  | 0.521 |  |  | 3.6 | 686 | 0.01 | 0.012 | >15 | 35 | 0 |  | 
9 | CC1=NC(C)=C(C(=O)OCCN2C(=O)c3ccccc3S2(=O)=O)C(c2cccc(Cl)c2Cl)/C1=C(\O)OC(C)C (centres undefined) | 0.0003 | 0.686 |  |  |  | 10 | 2744 |  |  |  | 8 | 0 |  | 
10 | CCO/C(O)=C1\C(C)=NC(C)=C(C(=O)OCN2C(=O)c3ccccc3S2(=O)=O)C1c1cccc([N+](=O)[O-])c1 (centres undefined) |  |  |  | 0.0033 |  |  |  |  |  |  |  |  |  | 0.1

Continued, in another order:

Row | IC50 [1] [µM] | IC50 [4] [µM] | IC50 [11] [µM] | IC50 [13] [µM] | Structure (SMILES) | Max contractile force [2] [mg] | Relative potency [3] | Selectivity index [5] | ED25 [6] [mg/kg] | ED25 [7] [mg/kg] | Duration [8] [min] | SBP change [9] [%] | Recovery [10] [%] | SBP change [12] [%] | Relative potency [14]
11 | 0.107 |  |  |  | CC1=NC(C)=C(C(=O)OCCN2C(=O)c3ccccc3S2(=O)=O)C(c2cccc([N+](=O)[O-])c2)/C1=C(\O)OCC1CCCO1 (centres undefined) | 570 | <0.1 |  |  |  |  |  |  |  | 
12 | 0.349 |  |  |  | CC1=NC(C)=C(C(=O)OCCN2C(=O)c3ccccc3S2(=O)=O)C(c2ccccc2Cl)/C1=C(\O)OCC1CCCCO1 (centres undefined) | 510 | <0.1 |  |  |  |  |  |  |  | 
13 | 0.0012 |  | 0.0186 |  | CC1=NC(C)=C(C(=O)OCCCN2C(=O)c3ccccc3S2(=O)=O)C(c2ccccc2[N+](=O)[O-])/C1=C(\O)OC(C)C (centres undefined) |  | 2.4 | 15 |  |  |  |  | 0.2 |  | 
14 | 0.0014 |  | 0.168 |  | CC1=NC(C)=C(C(=O)OCCCN2C(=O)c3ccccc3S2(=O)=O)C(c2ccccc2C(F)(F)F)/C1=C(\O)OCC1CCCCO1 (centres undefined) |  | 2.1 | 121 |  |  |  |  | 5 |  | 
15 | > 1 |  |  |  | CC1=NC(C)=C(C(=O)OCCN2C(=O)c3ccccc3S2(=O)=O)C(c2ccccc2[N+](=O)[O-])/C1=C(\O)OCC1CCCCO1 (centres undefined) | 990 |  |  |  |  |  |  |  |  | 
